These results are taken from ChEMBL document CHEMBL3593207, “Imidazole clubbed 1,3,4-oxadiazole derivatives as potential antifungal agents” (2015).

Values after ≈ are worked out from the molar mass of the structure shown.

Holding throughout (type): functional
The test system of experiment [1] is Candida albicans. The experiment can be described thus: Antifungal activity against Candida albicans ATCC 10261 by broth microdilution assay. A digest of the protocol: (§1)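 CLSI M27-A3 broth microdilution. Compounds diluted to 1 mg/ml in 1% DMSO. Fluconazole (1 mg/ml) served as positive control, 1% DMSO as vehicle control, with media and culture controls. Triplicate at each concentration, repeated thrice. Inocula came from YPDA stocks subcultured in broth for 48 h at 37 °C.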

Experiment [2] deals with Candida albicans. The experiment can be described thus: Inhibition of ergosterol biosynthesis in Candida albicans 2323 assessed as ergosterol content after 16 hrs by spectrophotometer analysis. Further details: scale not given: the % may be the effect or the level left. A digest of the protocol:
(§2)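 Cells were pelleted, washed, weighed wet, and saponified in 3 mL 25% alcoholic KOH at 85 °C for 1 h. Sterols were extracted with 1 mL water plus 3 mL n-heptane. Ergosterol content is expressed relative to untreated control cells.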

The subject of experiment [3] is Candida tropicalis. The experiment can be described thus: Inhibition of ergosterol biosynthesis in Candida tropicalis 2356 assessed as ergosterol content after 16 hrs by spectrophotometer analysis. Further details: scale not given: the % may be the effect or the level left. A digest of the protocol: as §2
The subject of experiment [4] is Candida albicans. Put plainly: Antifungal activity against clinical isolates of Candida albicans 2323 after 48 hrs by disc diffusion assay. A digest of the protocol:
(§3)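 Cells grown in YPD were mixed at 10^3 cells/ml into molten agar (about 40 °C) and poured into plates. Test compound at 1/2×MIC, MIC and 2×MIC was spotted on filter discs on the set agar, with fluconazole and 1% DMSO as positive and vehicle controls. Plates were incubated 48 h at 37 °C, then inhibition zone diameters were recorded in mm.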

Experiment [5] has as its system Candida tropicalis. Put plainly: Antifungal activity against Candida tropicalis ATCC 750 after 48 hrs by disc diffusion assay. A digest of the protocol: as §3
The test system of experiment [6] is Candida albicans. Put plainly: Antifungal activity against clinical isolates of Candida albicans 2367 by broth microdilution assay. A digest of the protocol:
as §1
In general terms: Broth dilution looks for growth in wells or tubes with falling amounts of substance.

Experiment [7] relates to Candida albicans. The experiment can be described thus: Inhibition of ergosterol biosynthesis in Candida albicans 2779 assessed as ergosterol content after 16 hrs by spectrophotometer analysis. Further details: scale not given: the % may be the effect or the level left. A digest of the protocol: as §2
Experiment [8] has as its system Candida tropicalis. The experiment can be described thus: Antifungal activity against clinical isolates of Candida tropicalis 2356 by broth microdilution assay. A digest of the protocol: as §1
The subject of experiment [9] is Candida tropicalis. The experiment can be described thus: Inhibition of ergosterol biosynthesis in Candida tropicalis ATCC 750 assessed as ergosterol content after 16 hrs by spectrophotometer analysis. Further details: scale not given: the % may be the effect or the level left. A digest of the protocol:
as §2

The subject of experiment [10] is Candida tropicalis. Put plainly: Antifungal activity against clinical isolates of Candida tropicalis 2356 after 48 hrs by disc diffusion assay. A digest of the protocol: as §3
Background: Agar diffusion results depend on both activity and mobility in agar.

Experiment [11] concerns Candida tropicalis. The experiment can be described thus: Antifungal activity against Candida tropicalis ATCC 750 by broth microdilution assay. A digest of the protocol: as §1
The subject of experiment [12] is Candida tropicalis. Put plainly: Antifungal activity against clinical isolates of Candida tropicalis 2029 after 48 hrs by disc diffusion assay. A digest of the protocol: as §3
Experiment [13] has as its system Candida albicans. Put plainly: Inhibition of ergosterol biosynthesis in Candida albicans 2367 assessed as ergosterol content after 16 hrs by spectrophotometer analysis. Further details: scale not given: the % may be the effect or the level left. A digest of the protocol:
as §2

Experiment [14] deals with Candida tropicalis. The experiment can be described thus: Inhibition of ergosterol biosynthesis in Candida tropicalis 2029 assessed as ergosterol content after 16 hrs by spectrophotometer analysis. Further details: scale not given: the % may be the effect or the level left. A digest of the protocol: as §2
The subject of experiment [15] is Candida tropicalis. Put plainly: Antifungal activity against clinical isolates of Candida tropicalis 2029 by broth microdilution assay. A digest of the protocol: as §1
Experiment [16] concerns Candida albicans. The experiment can be described thus: Antifungal activity against clinical isolates of Candida albicans 2367 after 48 hrs by disc diffusion assay. A digest of the protocol: as §3
In experiment [17] the test system is Candida albicans. The experiment can be described thus: Antifungal activity against clinical isolates of Candida albicans 2779 by broth microdilution assay. A digest of the protocol: as §1
Experiment [18] has as its system Candida albicans. Put plainly: Antifungal activity against clinical isolates of Candida albicans 2779 after 48 hrs by disc diffusion assay. A digest of the protocol:
as §3

In experiment [19] the test system is Candida albicans. The experiment can be described thus: Antifungal activity against clinical isolates of Candida albicans 2323 by broth microdilution assay. A digest of the protocol:
as §1

The test system of experiment [20] is Candida albicans. The experiment can be described thus: Antifungal activity against Candida albicans ATCC 10261 after 48 hrs by disc diffusion assay. A digest of the protocol:
as §3

Experiment [21] deals with Candida albicans. The experiment can be described thus: Inhibition of ergosterol biosynthesis in Candida albicans ATCC 10261 assessed as ergosterol content after 16 hrs by spectrophotometer analysis. Details: scale not given: the % may be the effect or the level left. A digest of the protocol:
as §2

A word on the MIC: it is the lowest concentration found to suppress growth.

Turning to `OC(Cn1cncn1)(Cn1cncn1)c1ccc(F)cc1F` [FLUCONAZOLE], the MIC turned out to be 8 µg/mL (≈ 26.1 µM) in the experiment with Candida albicans [1]; 16 µg/mL (≈ 52.2 µM) in the experiment with Candida albicans [6]; 62 µg/mL (≈ 202 µM) in the experiment with Candida tropicalis [8]; 16 µg/mL (≈ 52.2 µM) against Candida tropicalis [11]; 32 µg/mL (≈ 104 µM) in the experiment on Candida tropicalis [15]; 32 µg/mL (≈ 104 µM) with Candida albicans [17]. Besides, in the experiment with Candida albicans [19], the MIC stood at 32 µg/mL (≈ 104 µM). Besides, the Activity in the experiment with Candida albicans [2], in the experiment with Candida tropicalis [3], with Candida albicans [7], with Candida tropicalis [9], in the experiment on Candida albicans [13] and in the experiment on Candida tropicalis [14] was 100% in each case. Also, the Activity with Candida albicans [21] is listed as 100%. Moreover, the “inhibition zone (IZ)” value in the experiment on Candida albicans [4] is given as 9 mm; with Candida tropicalis [5] it was 16 mm; with Candida tropicalis [10], 8 mm; in the experiment on Candida tropicalis [12] it was 11 mm; in the experiment with Candida albicans [16], 10 mm; in the experiment with Candida albicans [18], 13 mm. In addition, the “inhibition zone (IZ)” value in the experiment on Candida albicans [20] is 11 mm.
